ChEMBL document CHEMBL2390866, “Novel pyrimidoazepine analogs as serotonin 5-HT(2A) and 5-HT(2C) receptor ligands for the treatment of obesity” (Eur J Med Chem, 2013)
The source made the active and inactive calls. The rule behind the calls is not given here.

Experiments:
[1] = Ratio of drug level from brain to plasma in Sprague-Dawley rat at 10 mg/kg, iv measured at 2 hrs; assay type: ADME, organism-based; set-up: dose 10 mg/kg, route intravenous; settings: read-out: BPR
Outline: (§1)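 Rats fasted 12 h, then dosed orally by gavage or by bolus tail-vein injection at 2 ml/kg. Compound given as a 5 mg/ml solution in N-methyl-2-pyrrolidone/Tween 80/water (1:2:7). Samples taken at various times (n = 5) and stored at −70 °C. Plasma deproteinized with acetonitrile containing carbamazepine internal standard, then quantified by LC-MS/MS.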

[2] = Drug uptake in Sprague-Dawley rat brain at 10 mg/kg, iv measured at 2 hrs; assay type: ADME, organism-based; set-up: dose 10 mg/kg, route intravenous; settings: read-out: Drug uptake; outline: as §1
[3] = Plasma concentration in Sprague-Dawley rat at 10 mg/kg, po measured at 8 hrs; assay type: ADME, organism-based; set-up: dose 10 mg/kg, route oral; outline: as §1
[4] = Plasma concentration in Sprague-Dawley rat at 10 mg/kg, iv measured at 8 hrs; assay type: ADME, organism-based; set-up: dose 10 mg/kg, route intravenous; outline: as §1
[5] = Drug excretion in Sprague-Dawley rat at 10 mg/kg, iv; assay type: ADME, organism-based; set-up: dose 10 mg/kg, route intravenous; settings: in vivo, read-out: Ae; outline: as §1
[6] = Terminal half life in Sprague-Dawley rat at 10 mg/kg, iv; assay type: ADME, organism-based; set-up: dose 10 mg/kg, route intravenous; settings: in vivo, read-out: beta t1/2; outline: as §1
Mus musculus [7] = test: Antiobesity activity in B6.V/J ob/ob mouse assessed as change in gonadal adipose tissue weight at 25 mg/kg, po bid measured after 14 days (reference value: 3.599 +/- 0.155 g); assay type: functional
Mus musculus [8] = test: Antiobesity activity in B6.V/J ob/ob mouse assessed as change in spleen weight at 25 mg/kg, po bid measured after 14 days (reference value: 0.097 +/- 0.052 g); assay type: functional
Mus musculus [9] = test: Antiobesity activity in B6.V/J ob/ob mouse assessed as change in spleen weight at 5 mg/kg, po bid measured after 14 days (reference value: 0.097 +/- 0.052 g); assay type: functional
Mus musculus [10] = test: Antiobesity activity in B6.V/J ob/ob mouse assessed as change in brain weight at 5 mg/kg, po bid measured after 14 days (reference value: 0.340 +/- 0.017 g); assay type: functional
Mus musculus [11] = test: Antiobesity activity in B6.V/J ob/ob mouse assessed as change in brain weight at 25 mg/kg, po bid measured after 14 days (reference value: 0.340 +/- 0.017 g); assay type: functional
Mus musculus [12] = test: Antiobesity activity in B6.V/J ob/ob mouse assessed as inhibition of food intake at 25 mg/kg, po bid measured after 14 days relative to vehicle-treated control; assay type: functional; settings: 336 h
Mus musculus [13] = test: Antiobesity activity in B6.V/J ob/ob mouse assessed as reduction of body weight gain at 50 mg/kg, po bid measured after 14 days; assay type: functional, organism-based; set-up: dose 50 mg/kg
Mus musculus [14] = test: Antiobesity activity in B6.V/J ob/ob mouse assessed as reduction of body weight gain at 50 mg/kg, po qd measured after 14 days; assay type: functional, organism-based; set-up: dose 50 mg/kg
Outline: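 Male ob/ob mice (B6.V-Lep^ob/J) received oral doses once daily for 14 days, with vehicle control. Food intake and body weight gain were followed.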

Mus musculus [15] = test: Antiobesity activity in B6.V/J ob/ob mouse assessed as […] at 25 mg/kg, ip measured after 12 hrs relative to vehicle-treated control; assay type: functional; settings: route intraperitoneal
Mus musculus [16] = test: Antiobesity activity in B6.V/J ob/ob mouse assessed as inhibition of body weight gain at 50 mg/kg, ip measured after 12 hrs relative to vehicle-treated control; assay type: functional; settings: route intraperitoneal
Mus musculus [17] = test: Antiobesity activity in B6.V/J ob/ob mouse assessed as inhibition of food intake at 12.5 mg/kg, ip measured up to 12 hrs relative to vehicle-treated control; assay type: functional; settings: route intraperitoneal
Outline: (§2)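 Male mice were acclimated 1 week at 23 ± 3 °C and 50 ± 20% humidity, then fasted 24 h. They were dosed once intraperitoneally with vehicle or compound: 50 mg/kg in C57BL/6, or 12.5, 25 or 50 mg/kg in B6.V-Lep^ob/J. Food intake was measured at 2, 6 and 12 h versus vehicle control.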

Mus musculus [18] = test: Antiobesity activity in B6.V/J ob/ob mouse assessed as inhibition of food intake at 25 mg/kg, ip measured up to 2 hrs relative to vehicle-treated control; assay type: functional; settings: route intraperitoneal; outline: as §2
[19] = target: T1, Alpha-1A adrenergic receptor (Homo sapiens, UniProt P35348); test: Binding affinity to adrenergic alpha1A receptor (unknown origin)
T1 sequence (P35348 whole entry): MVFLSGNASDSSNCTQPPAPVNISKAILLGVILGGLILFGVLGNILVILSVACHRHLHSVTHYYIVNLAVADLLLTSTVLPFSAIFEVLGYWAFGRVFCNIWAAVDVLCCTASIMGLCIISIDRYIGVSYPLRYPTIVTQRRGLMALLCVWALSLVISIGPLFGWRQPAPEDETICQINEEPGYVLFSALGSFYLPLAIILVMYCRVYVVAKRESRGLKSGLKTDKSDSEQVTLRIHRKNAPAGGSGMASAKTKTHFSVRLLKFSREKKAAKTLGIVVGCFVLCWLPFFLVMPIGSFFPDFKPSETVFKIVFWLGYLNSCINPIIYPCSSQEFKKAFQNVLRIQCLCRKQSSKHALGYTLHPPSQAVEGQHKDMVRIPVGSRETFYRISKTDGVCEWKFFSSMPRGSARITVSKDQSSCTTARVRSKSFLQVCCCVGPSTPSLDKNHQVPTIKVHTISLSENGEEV

D(3) dopamine receptor = D(3) dopamine receptor (Homo sapiens, UniProt P35462); test: Displacement of [3H]-methylspiperone from dopamine D3 receptor (unknown origin) after 30 mins
D(3) dopamine receptor, sequence (P35462 whole entry): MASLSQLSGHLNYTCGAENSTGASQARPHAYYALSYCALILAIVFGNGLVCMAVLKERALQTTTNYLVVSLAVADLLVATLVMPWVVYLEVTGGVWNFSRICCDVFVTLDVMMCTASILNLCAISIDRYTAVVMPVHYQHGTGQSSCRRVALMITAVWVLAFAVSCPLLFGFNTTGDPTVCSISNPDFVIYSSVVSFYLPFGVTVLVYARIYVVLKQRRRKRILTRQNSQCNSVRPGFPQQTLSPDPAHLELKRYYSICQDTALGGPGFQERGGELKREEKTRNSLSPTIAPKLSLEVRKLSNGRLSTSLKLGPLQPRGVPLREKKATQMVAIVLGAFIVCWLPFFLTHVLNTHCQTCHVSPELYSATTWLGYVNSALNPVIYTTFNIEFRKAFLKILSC
Outline: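 Receptor membranes incubated at 27 °C, 60 min for D2L and 30 min for D3, with [3H]methylspiperone (0.2 nM for D2L, 0.25 nM for D3) and test compound at a range of concentrations. Buffer was 50 mM Tris-HCl pH 7.4, 10 mM MgCl2, 1 mM EDTA, 120 mM NaCl. Nonspecific binding defined with haloperidol (D2) or GR103691 (D3). IC50 obtained by nonlinear regression.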

[20] = target: 5-hydroxytryptamine receptor 6 (Homo sapiens, UniProt P50406); test: Displacement of [3H]-LSD from human recombinant 5HT-6 receptor expressed in CHOK1 cell membranes after 60 mins; set-up: species or system CHO-K1
5-hydroxytryptamine receptor 6, sequence (P50406 whole entry): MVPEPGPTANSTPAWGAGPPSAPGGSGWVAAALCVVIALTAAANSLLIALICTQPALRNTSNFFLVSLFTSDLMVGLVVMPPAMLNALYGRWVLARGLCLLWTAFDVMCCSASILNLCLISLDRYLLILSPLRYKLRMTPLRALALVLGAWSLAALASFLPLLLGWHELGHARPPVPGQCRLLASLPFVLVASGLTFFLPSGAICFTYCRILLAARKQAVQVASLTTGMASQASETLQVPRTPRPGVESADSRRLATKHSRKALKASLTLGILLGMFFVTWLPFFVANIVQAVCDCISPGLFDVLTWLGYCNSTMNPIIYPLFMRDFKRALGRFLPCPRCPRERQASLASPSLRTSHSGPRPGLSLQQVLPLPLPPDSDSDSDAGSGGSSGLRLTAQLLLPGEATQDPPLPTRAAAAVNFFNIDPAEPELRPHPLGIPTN
Outline: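 CHO-K1 membranes expressing human 5-HT6 incubated with 1 nM [3H]LSD for 60 min at 27 °C in 50 mM Tris-HCl pH 7.4 containing 4 mM CaCl2 and 0.1% ascorbic acid. Terminated by filtration on glass-fiber filters presoaked in 0.5% PEI. Methiothepin defined nonspecific binding.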

In the case of `Cl.Clc1cccc(Nc2nc(Cc3ccccc3)nc3c2CCNCC3)c1`, the Kp at 2 h [1] is reported as 9.33, the concentration at 2 h [2] is reported as 1480 ng/mL and the concentration at 8 h [3] is reported as 30 ng/mL. The concentration at 8 h [4] was 60 ng/mL, the dose excreted [5] was 0.03% and the half-life [6] was 2.25 h. For the same molecule, the Activity (Mus musculus [7]) was 3.127 g, the Activity (Mus musculus [8]) was 0.111 g and the Activity (Mus musculus [9]) was 0.057 g. It also gave an Activity (Mus musculus [10]) of 0.344 g, an Activity (Mus musculus [11]) of 0.369 g and an inhibition in vivo at 25 mg/kg (Mus musculus [12]) of 15.2%. The Activity (Mus musculus [13]) was “Active”, the Activity (Mus musculus [14]) was “inactive” and the inhibition in vivo at 25 mg/kg (Mus musculus [15]) was 51.1%. For the same molecule, the inhibition in vivo at 50 mg/kg (Mus musculus [16]) was 80.2%, the inhibition in vivo at 12.5 mg/kg (Mus musculus [17]) was 47.8% and the inhibition in vivo at 25 mg/kg (Mus musculus [18]) was 99.8%. The IC50 [19] was > 10000 nM, the IC50 (D(3) dopamine receptor) was 807 nM and the IC50 [20] was 21.8 nM.
